# Activity calls are given as the source filed them. The calls are words filed in the database; no cut-off is given here.
# Assays:
# HepG2 = test: Cytotoxicity against human HepG2 cells at 10 uM; assay type: cell-based; conditions: hepg2, 10 µM
# [1] = target: Nuclear factor NF-kappa-B complex (Homo sapiens) (UniProt Q00653+P19838+Q04206); test: Inhibition of NF-kappaB in human HepG2 cells assessed as inhibition of TNF-alpha-induced luciferase reporter gene expression at 10 uM preincubated for 1 hr followed by TNF-alpha stimulation measured after 4 hrs relative to control; assay type: cell-based
# Nuclear factor NF-kappa-B complex (Homo sapiens), sequence (P19838 whole entry, looked up): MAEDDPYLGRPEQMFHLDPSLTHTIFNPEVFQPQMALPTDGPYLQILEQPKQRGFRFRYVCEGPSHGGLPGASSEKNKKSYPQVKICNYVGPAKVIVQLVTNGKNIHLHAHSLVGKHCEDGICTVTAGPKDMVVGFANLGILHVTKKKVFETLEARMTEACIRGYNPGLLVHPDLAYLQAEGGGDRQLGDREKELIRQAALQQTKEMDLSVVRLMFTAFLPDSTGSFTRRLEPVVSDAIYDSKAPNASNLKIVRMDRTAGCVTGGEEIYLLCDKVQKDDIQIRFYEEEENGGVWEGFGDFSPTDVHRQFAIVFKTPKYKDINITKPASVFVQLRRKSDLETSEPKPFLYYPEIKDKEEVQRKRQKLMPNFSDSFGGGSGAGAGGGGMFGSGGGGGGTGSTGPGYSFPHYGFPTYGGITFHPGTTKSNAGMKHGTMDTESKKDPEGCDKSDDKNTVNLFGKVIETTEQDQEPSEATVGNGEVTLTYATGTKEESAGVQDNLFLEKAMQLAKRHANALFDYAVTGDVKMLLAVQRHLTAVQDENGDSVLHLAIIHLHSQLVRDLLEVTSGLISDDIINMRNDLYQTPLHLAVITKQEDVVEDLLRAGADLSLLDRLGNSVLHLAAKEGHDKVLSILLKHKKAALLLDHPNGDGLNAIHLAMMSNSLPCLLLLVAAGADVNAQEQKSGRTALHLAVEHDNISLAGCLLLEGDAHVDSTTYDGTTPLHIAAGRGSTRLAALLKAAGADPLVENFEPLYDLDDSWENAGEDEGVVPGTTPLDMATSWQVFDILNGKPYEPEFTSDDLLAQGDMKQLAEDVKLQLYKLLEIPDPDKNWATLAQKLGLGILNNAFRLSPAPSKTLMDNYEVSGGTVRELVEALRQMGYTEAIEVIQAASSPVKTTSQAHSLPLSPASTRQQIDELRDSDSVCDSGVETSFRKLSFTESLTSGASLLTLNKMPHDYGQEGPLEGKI
# Nuclear factor NF-kappa-B complex (Homo sapiens), sequence (Q00653 whole entry, looked up): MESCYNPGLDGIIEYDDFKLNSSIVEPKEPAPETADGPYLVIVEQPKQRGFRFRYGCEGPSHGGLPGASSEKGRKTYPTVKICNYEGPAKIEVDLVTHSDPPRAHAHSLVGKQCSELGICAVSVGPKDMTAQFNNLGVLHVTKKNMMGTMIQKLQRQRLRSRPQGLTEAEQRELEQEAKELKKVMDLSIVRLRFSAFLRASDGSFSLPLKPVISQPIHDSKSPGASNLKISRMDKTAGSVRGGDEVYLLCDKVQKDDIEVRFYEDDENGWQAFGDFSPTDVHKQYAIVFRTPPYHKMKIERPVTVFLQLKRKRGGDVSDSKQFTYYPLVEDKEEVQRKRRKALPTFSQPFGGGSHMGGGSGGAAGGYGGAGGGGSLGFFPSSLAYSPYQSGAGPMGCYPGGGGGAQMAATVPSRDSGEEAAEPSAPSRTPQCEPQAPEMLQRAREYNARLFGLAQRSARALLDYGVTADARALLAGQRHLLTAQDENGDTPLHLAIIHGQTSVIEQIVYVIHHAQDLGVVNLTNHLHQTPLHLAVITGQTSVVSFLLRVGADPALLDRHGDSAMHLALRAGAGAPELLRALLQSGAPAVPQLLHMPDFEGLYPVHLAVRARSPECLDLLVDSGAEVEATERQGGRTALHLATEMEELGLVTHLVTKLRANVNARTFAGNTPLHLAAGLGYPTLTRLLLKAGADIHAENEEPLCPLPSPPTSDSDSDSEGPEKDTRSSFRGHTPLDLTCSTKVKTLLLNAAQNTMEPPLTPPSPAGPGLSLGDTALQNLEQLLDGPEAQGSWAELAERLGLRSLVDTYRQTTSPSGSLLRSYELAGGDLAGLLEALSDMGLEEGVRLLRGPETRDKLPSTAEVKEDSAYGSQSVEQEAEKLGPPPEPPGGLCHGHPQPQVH
# Nuclear factor NF-kappa-B complex (Homo sapiens), sequence (Q04206 whole entry, looked up): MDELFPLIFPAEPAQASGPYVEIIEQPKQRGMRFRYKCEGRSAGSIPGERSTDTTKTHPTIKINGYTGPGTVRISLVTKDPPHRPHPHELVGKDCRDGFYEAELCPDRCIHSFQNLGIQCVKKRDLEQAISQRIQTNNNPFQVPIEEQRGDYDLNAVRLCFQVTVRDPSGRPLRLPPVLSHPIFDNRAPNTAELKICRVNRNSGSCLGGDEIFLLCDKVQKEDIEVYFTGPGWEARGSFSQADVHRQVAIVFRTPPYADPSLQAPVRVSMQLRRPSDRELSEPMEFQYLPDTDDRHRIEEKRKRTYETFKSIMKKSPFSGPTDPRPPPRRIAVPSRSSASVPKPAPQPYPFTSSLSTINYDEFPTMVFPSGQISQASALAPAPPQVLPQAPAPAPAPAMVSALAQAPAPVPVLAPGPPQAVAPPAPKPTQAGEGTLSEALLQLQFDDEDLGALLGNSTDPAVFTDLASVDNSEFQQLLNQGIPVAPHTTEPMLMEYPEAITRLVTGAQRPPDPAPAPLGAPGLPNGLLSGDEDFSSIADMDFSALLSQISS
# Summary of the method: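 HepG2 cells stably carrying an NF-κB-luciferase reporter, grown in DMEM with 10% FBS and penicillin/streptomycin at 37 °C, 5% CO2. Seeded overnight at 5 × 10^4 cells/well (24-well), preincubated 1 h with compound at 10 μM, then stimulated with TNFα (10 ng/mL) for 4 h. Luciferase activity read in cell lysates; mean ± SEM, n = 3.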
inhibition [1],SMILES,Activity (HepG2)
64%,C=C1[C@@H]([C@@]2(C)C=CC(=O)OC(C)(C)[C@@H]2CC(=O)OC)[C@@H](OC(C)=O)[C@H](OC(=O)C(C)CC)[C@@]2(C)[C@H](C3=CC(=O)NC3)C[C@H]3O[C@]132 (stereo not given in full),Non-toxic
inactive,C=C1[C@@H]([C@@]2(C)C=CC(=O)OC(C)(C)[C@@H]2CC(=O)OC)[C@@H](OC(C)=O)[C@H](OC(=O)c2ccccc2)[C@@]2(C)[C@H](C3=CCNC3=O)C[C@H]3O[C@]132 (relative stereo),Non-toxic
inactive,C=C1[C@@H]([C@@]2(C)C=CC(=O)OC(C)(C)[C@@H]2CC(=O)OC)[C@@H](OC(C)=O)[C@H](OC(=O)c2ccccc2)[C@@]2(C)[C@H](C3=CCN(C)C3=O)C[C@H]3O[C@]132,Non-toxic
inactive,C=C1[C@@H]([C@@]2(C)C=CC(=O)OC(C)(C)[C@@H]2CC(=O)OC)[C@@H](OC(C)=O)[C@H](OC(=O)c2ccccc2)[C@@]2(C)[C@H](C3=CC(=O)NC3)C[C@H]3O[C@]132 (relative stereo),Non-toxic
inactive,C=C1[C@@H]([C@@]2(C)C=CC(=O)OC(C)(C)[C@@H]2CC(=O)OC)[C@@H](OC(C)=O)[C@H](OC(=O)C(C)CC)[C@@]2(C)[C@H](C3=CCNC3=O)C[C@H]3O[C@]132 (stereo not given in full),Non-toxic

# Reference: ChEMBL document CHEMBL3232886, “C-17 lactam-bearing limonoids from the twigs and leaves of Amoora tsangii” (J Nat Prod, 2014)
